Results reported in ChEMBL document CHEMBL4368943 (J Med Chem, 2019).
Values belong to the compound of their own block, whether it stands above or below them. Calls of active or inactive are those of the source. No cut-off for these calls is given here.

Experiments:
[1] = molecular target: T1, von Hippel-Lindau disease tumor suppressor/Estrogen receptor/Cullin-2 (Homo sapiens, UniProt P03372+P40337+Q13617); assay: Protac activity against VHL/cullin2/ERalpha in human MCF7 cells assessed as ERalpha degradation by measuring ER protein/GADPH ratio at 1 nM after 4 hrs by Western blot analysis relative to control; type: cell-based
Summary of the method: (§1)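 MCF-7 cells (DMEM, 10% FBS, passages 3−8) exposed 4 h. Lysed in RIPA with protease inhibitors; equal protein on 10% SDS-PAGE, PVDF, anti-ERα blot. Membranes stripped and reprobed for GAPDH. ERα/GAPDH ratio normalized to DMSO = 100; DC50 from densitometry of the dose series.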
Target sequence in this assay (P03372 whole entry, looked up): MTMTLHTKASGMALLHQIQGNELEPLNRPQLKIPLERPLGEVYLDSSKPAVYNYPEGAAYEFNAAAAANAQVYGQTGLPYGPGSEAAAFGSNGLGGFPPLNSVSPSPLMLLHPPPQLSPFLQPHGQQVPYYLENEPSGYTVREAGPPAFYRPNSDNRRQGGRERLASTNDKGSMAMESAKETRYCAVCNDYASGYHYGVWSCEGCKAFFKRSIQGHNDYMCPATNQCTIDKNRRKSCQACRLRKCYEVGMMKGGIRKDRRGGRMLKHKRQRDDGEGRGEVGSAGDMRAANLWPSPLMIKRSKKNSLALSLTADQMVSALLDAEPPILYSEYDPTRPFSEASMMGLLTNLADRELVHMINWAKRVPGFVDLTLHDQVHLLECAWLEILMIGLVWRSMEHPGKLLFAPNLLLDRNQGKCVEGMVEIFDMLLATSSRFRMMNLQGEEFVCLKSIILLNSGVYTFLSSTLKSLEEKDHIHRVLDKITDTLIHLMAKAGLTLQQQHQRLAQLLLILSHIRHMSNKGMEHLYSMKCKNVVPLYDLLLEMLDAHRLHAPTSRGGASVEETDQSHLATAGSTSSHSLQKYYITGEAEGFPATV
Target sequence in this assay (P40337 whole entry, looked up): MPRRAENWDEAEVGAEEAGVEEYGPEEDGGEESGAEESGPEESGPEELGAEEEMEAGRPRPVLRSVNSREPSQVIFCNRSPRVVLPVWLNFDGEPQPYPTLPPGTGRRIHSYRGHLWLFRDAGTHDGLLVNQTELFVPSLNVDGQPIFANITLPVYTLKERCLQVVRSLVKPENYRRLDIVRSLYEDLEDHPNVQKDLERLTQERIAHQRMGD
Target sequence in this assay (Q13617 whole entry, looked up): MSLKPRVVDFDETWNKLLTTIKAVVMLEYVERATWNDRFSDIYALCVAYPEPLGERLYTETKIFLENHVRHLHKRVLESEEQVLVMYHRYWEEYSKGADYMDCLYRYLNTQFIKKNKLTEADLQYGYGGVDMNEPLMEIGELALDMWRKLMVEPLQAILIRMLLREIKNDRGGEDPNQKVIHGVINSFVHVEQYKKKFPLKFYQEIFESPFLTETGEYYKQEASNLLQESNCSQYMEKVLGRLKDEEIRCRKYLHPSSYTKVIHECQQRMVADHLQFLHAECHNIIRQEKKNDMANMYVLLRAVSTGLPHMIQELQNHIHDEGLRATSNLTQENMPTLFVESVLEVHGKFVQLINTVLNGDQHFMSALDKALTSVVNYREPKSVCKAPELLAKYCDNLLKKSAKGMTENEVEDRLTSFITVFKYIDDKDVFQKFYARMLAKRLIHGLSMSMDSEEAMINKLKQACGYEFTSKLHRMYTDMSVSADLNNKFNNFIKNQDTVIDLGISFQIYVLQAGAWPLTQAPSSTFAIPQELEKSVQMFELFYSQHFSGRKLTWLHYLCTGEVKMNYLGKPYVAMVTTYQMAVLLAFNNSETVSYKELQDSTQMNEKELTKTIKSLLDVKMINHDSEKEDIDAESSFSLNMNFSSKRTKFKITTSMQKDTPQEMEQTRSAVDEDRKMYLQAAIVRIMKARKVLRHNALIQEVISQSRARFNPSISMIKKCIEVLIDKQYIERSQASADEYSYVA

[2] = molecular target: T1, von Hippel-Lindau disease tumor suppressor/Estrogen receptor/Cullin-2; assay: Protac activity against VHL/cullin2/ERalpha in human MCF7 cells assessed as ERalpha degradation by measuring ER protein/GADPH ratio at 10 nM after 4 hrs by Western blot analysis relative to control; type: cell-based; summary of the method: as §1
Target sequence in this assay (P03372 whole entry, looked up): as the sequence (P03372 whole entry, looked up) above
Target sequence in this assay (P40337 whole entry, looked up): as the sequence (P40337 whole entry, looked up) above
Target sequence in this assay (Q13617 whole entry, looked up): as the sequence (Q13617 whole entry, looked up) above

[3] = molecular target: T1, von Hippel-Lindau disease tumor suppressor/Estrogen receptor/Cullin-2; assay: Protac activity against VHL/cullin2/ERalpha in human MCF7 cells assessed as ERalpha degradation by measuring ER protein/GADPH ratio at 100 nM after 4 hrs by Western blot analysis relative to control; type: cell-based; summary of the method: as §1
Target sequence in this assay (P03372 whole entry, looked up): as the sequence (P03372 whole entry, looked up) above
Target sequence in this assay (P40337 whole entry, looked up): as the sequence (P40337 whole entry, looked up) above
Target sequence in this assay (Q13617 whole entry, looked up): as the sequence (Q13617 whole entry, looked up) above

[4] = molecular target: T1, von Hippel-Lindau disease tumor suppressor/Estrogen receptor/Cullin-2; assay: Protac activity against VHL/cullin2/ERalpha in human MCF7 cells assessed as ERalpha degradation by measuring ER protein/GADPH ratio at 1000 nM after 4 hrs by Western blot analysis relative to control; type: cell-based; summary of the method: as §1
Target sequence in this assay (P03372 whole entry, looked up): as the sequence (P03372 whole entry, looked up) above
Target sequence in this assay (P40337 whole entry, looked up): as the sequence (P40337 whole entry, looked up) above
Target sequence in this assay (Q13617 whole entry, looked up): as the sequence (Q13617 whole entry, looked up) above

[5] = molecular target: T1, von Hippel-Lindau disease tumor suppressor/Estrogen receptor/Cullin-2; assay: Protac activity against VHL/cullin2/ERalpha in human MCF7 cells assessed as ERalpha degradation after 4 hrs by Western blot analysis; type: cell-based; summary of the method: as §1
Target sequence in this assay (P03372 whole entry): as the sequence (P03372 whole entry, looked up) above
Target sequence in this assay (P40337 whole entry): as the sequence (P40337 whole entry, looked up) above
Target sequence in this assay (Q13617 whole entry): as the sequence (Q13617 whole entry, looked up) above

[6] = molecular target: T1, von Hippel-Lindau disease tumor suppressor/Estrogen receptor/Cullin-2; assay: Protac activity against VHL/cullin2/ERalpha in human MCF7 cells assessed as ERalpha degradation by measuring ER protein/GAPDH ratio at 0.03 nM after 4 hrs by Western blot analysis relative to control; type: cell-based; summary of the method: as §1
Target sequence in this assay (P03372 whole entry, looked up): as the sequence (P03372 whole entry, looked up) above
Target sequence in this assay (P40337 whole entry, looked up): as the sequence (P40337 whole entry, looked up) above
Target sequence in this assay (Q13617 whole entry, looked up): as the sequence (Q13617 whole entry, looked up) above

[7] = molecular target: T1, von Hippel-Lindau disease tumor suppressor/Estrogen receptor/Cullin-2; assay: Protac activity against VHL/cullin2/ERalpha in human MCF7 cells assessed as ERalpha degradation by measuring ER protein/GAPDH ratio at 0.3 nM after 4 hrs by Western blot analysis relative to control; type: cell-based; summary of the method: as §1
Target sequence in this assay (P03372 whole entry, looked up): as the sequence (P03372 whole entry, looked up) above
Target sequence in this assay (P40337 whole entry, looked up): as the sequence (P40337 whole entry, looked up) above
Target sequence in this assay (Q13617 whole entry, looked up): as the sequence (Q13617 whole entry, looked up) above

[8] = molecular target: T1, von Hippel-Lindau disease tumor suppressor/Estrogen receptor/Cullin-2; assay: Protac activity against VHL/cullin2/ERalpha in human MCF7 cells assessed as ERalpha degradation by measuring ER protein/GAPDH ratio at 0.6 nM after 4 hrs by Western blot analysis relative to control; type: cell-based; summary of the method: as §1
[9] = molecular target: T1, von Hippel-Lindau disease tumor suppressor/Estrogen receptor/Cullin-2; assay: Protac activity against VHL/cullin2/ERalpha in human MCF7 cells assessed as ERalpha degradation by measuring ER protein/GAPDH ratio at 5 nM after 4 hrs by Western blot analysis relative to control; type: cell-based; summary of the method: as §1
[10] = molecular target: T1, von Hippel-Lindau disease tumor suppressor/Estrogen receptor/Cullin-2; assay: Protac activity against VHL/cullin2/ERalpha in human MCF7 cells assessed as ERalpha degradation by measuring ER protein/GAPDH ratio at 30 nM after 4 hrs by Western blot analysis relative to control; type: cell-based; summary of the method: as §1
[11] = molecular target: T1, von Hippel-Lindau disease tumor suppressor/Estrogen receptor/Cullin-2; assay: Protac activity against VHL/cullin2/ERalpha in human MCF7 cells assessed as ERalpha degradation by measuring ER protein/GAPDH ratio at 300 nM after 4 hrs by Western blot analysis relative to control; type: cell-based; summary of the method: as §1
[12] = molecular target: T1, von Hippel-Lindau disease tumor suppressor/Estrogen receptor/Cullin-2; assay: Protac activity against VHL/cullin2/ERalpha in human T47D cells assessed as ERalpha degradation by measuring ER protein/GAPDH ratio at 0.03 nM after 4 hrs by Western blot analysis relative to control; type: cell-based
Summary of the method: (§2)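 T47D cells (DMEM, 10% FBS, passages 3−8) exposed 4 h over a dose series. RIPA lysates, equal protein, 10% SDS-PAGE, anti-ERα Western blot. ERα band density normalized to GAPDH; DC50 derived from the quantified dose–response.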

[13] = molecular target: T1, von Hippel-Lindau disease tumor suppressor/Estrogen receptor/Cullin-2; assay: Protac activity against VHL/cullin2/ERalpha in human T47D cells assessed as ERalpha degradation by measuring ER protein/GAPDH ratio at 0.1 nM after 4 hrs by Western blot analysis relative to control; type: cell-based; summary of the method: as §2
[14] = molecular target: T1, von Hippel-Lindau disease tumor suppressor/Estrogen receptor/Cullin-2; assay: Protac activity against VHL/cullin2/ERalpha in human T47D cells assessed as ERalpha degradation by measuring ER protein/GAPDH ratio at 0.3 nM after 4 hrs by Western blot analysis relative to control; type: cell-based; summary of the method: as §2
[15] = molecular target: T1, von Hippel-Lindau disease tumor suppressor/Estrogen receptor/Cullin-2; assay: Protac activity against VHL/cullin2/ERalpha in human T47D cells assessed as ERalpha degradation by measuring ER protein/GAPDH ratio at 0.6 nM after 4 hrs by Western blot analysis relative to control; type: cell-based; summary of the method: as §2
[16] = molecular target: T1, von Hippel-Lindau disease tumor suppressor/Estrogen receptor/Cullin-2; assay: Protac activity against VHL/cullin2/ERalpha in human T47D cells assessed as ERalpha degradation by measuring ER protein/GAPDH ratio at 1 nM after 4 hrs by Western blot analysis relative to control; type: cell-based; summary of the method: as §2
[17] = molecular target: T1, von Hippel-Lindau disease tumor suppressor/Estrogen receptor/Cullin-2; assay: Protac activity against VHL/cullin2/ERalpha in human T47D cells assessed as ERalpha degradation by measuring ER protein/GAPDH ratio at 5 nM after 4 hrs by Western blot analysis relative to control; type: cell-based; summary of the method: as §2
[18] = molecular target: T1, von Hippel-Lindau disease tumor suppressor/Estrogen receptor/Cullin-2; assay: Protac activity against VHL/cullin2/ERalpha in human T47D cells assessed as ERalpha degradation by measuring ER protein/GAPDH ratio at 10 nM after 4 hrs by Western blot analysis relative to control; type: cell-based; summary of the method: as §2
[19] = molecular target: T1, von Hippel-Lindau disease tumor suppressor/Estrogen receptor/Cullin-2; assay: Protac activity against VHL/cullin2/ERalpha in human T47D cells assessed as ERalpha degradation by measuring ER protein/GAPDH ratio at 30 nM after 4 hrs by Western blot analysis relative to control; type: cell-based; summary of the method: as §2
[20] = molecular target: T1, von Hippel-Lindau disease tumor suppressor/Estrogen receptor/Cullin-2; assay: Protac activity against VHL/cullin2/ERalpha in human T47D cells assessed as ERalpha degradation by measuring ER protein/GAPDH ratio at 100 nM after 4 hrs by Western blot analysis relative to control; type: cell-based; summary of the method: as §2
[21] = molecular target: T1, von Hippel-Lindau disease tumor suppressor/Estrogen receptor/Cullin-2; assay: Protac activity against VHL/cullin2/ERalpha in human T47D cells assessed as ERalpha degradation by measuring ER protein/GAPDH ratio at 300 nM after 4 hrs by Western blot analysis relative to control; type: cell-based; summary of the method: as §2
[22] = molecular target: T1, von Hippel-Lindau disease tumor suppressor/Estrogen receptor/Cullin-2; assay: Protac activity against VHL/cullin2/ERalpha in human T47D cells assessed as ERalpha degradation by measuring ER protein/GAPDH ratio at 1000 nM after 4 hrs by Western blot analysis relative to control; type: cell-based; summary of the method: as §2
[23] = molecular target: T1, von Hippel-Lindau disease tumor suppressor/Estrogen receptor/Cullin-2; assay: Protac activity against VHL/cullin2/ERalpha in human T47D cells assessed as ERalpha degradation after 4 hrs by Western blot analysis; type: cell-based; summary of the method: as §2
Target sequence in this assay (P03372 whole entry): as the sequence (P03372 whole entry, looked up) above
Target sequence in this assay (P40337 whole entry): as the sequence (P40337 whole entry, looked up) above
Target sequence in this assay (Q13617 whole entry): as the sequence (Q13617 whole entry, looked up) above

[24] = molecular target: T1, von Hippel-Lindau disease tumor suppressor/Estrogen receptor/Cullin-2; assay: Protac activity against VHL/cullin2/ERalpha in human MCF7 cells assessed as ERalpha degradation by measuring reduction in ER protein level at 30 nM after 1 hr by Western blot analysis relative to control; type: cell-based; set-up: scale not given: the % may be the effect or the level left
Summary of the method: (§3)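 Time course: cells given 30 nM degrader and harvested at time points from 1 h up to 24 h. ERα assessed by Western blot against a GAPDH loading control, with levels taken relative to DMSO.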

[25] = molecular target: T1, von Hippel-Lindau disease tumor suppressor/Estrogen receptor/Cullin-2; assay: Protac activity against VHL/cullin2/ERalpha in human MCF7 cells assessed as ERalpha degradation by measuring reduction in ER protein level at 30 nM after 3 hrs by Western blot analysis relative to control; type: cell-based; set-up: scale not given: the % may be the effect or the level left; summary of the method: as §3
[26] = molecular target: T1, von Hippel-Lindau disease tumor suppressor/Estrogen receptor/Cullin-2; assay: Protac activity against VHL/cullin2/ERalpha in human T47D cells assessed as ERalpha degradation by measuring reduction in ER protein level at 30 nM after 1 to 3 hrs by Western blot analysis relative to control; type: cell-based; summary of the method: as §3
[27] = molecular target: T1, von Hippel-Lindau disease tumor suppressor/Estrogen receptor/Cullin-2; assay: Protac activity against VHL/cullin2/ERalpha in human MCF7 cells assessed as ERalpha degradation by measuring reduction in ER protein level pre-treated with raloxifene for 2 hrs followed by compound exposure at 30 nM for 4 hrs by Western blot analysis; type: cell-based
[28] = tested on: MCF7; assay: Inhibition of cell growth in human MCF7 cells after 4 days by wst-8-based colorimetric analysis; type: functional; settings: MCF7, 96 h
Summary of the method: (§4)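 Cells seeded at 1500/well overnight, then exposed to graded compound doses for 4 days. Growth read by colorimetric WST-8 assay. GI50 from fitted curves. MCF-7 cells were kept in DMEM, 10% FBS, passages 3−8; human mammary epithelial cells were run the same way.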

[29] = tested on: MCF7; assay: Inhibition of cell growth in human MCF7 cells after 4 days by wst-8-based colorimetric analysis relative to control; type: functional; summary of the method: as §4
[30] = tested on: MDA-MB-231; assay: Inhibition of cell growth in human MDA-MB-231 cells at 10^-13 to 10^-5 M after 4 days by wst-8-based colorimetric analysis; type: functional
[31] = Inhibition of cell growth in primary human mammary epithelial cells at 10^-13 to 10^-6 M after 4 days by wst-8-based colorimetric analysis; settings: 96 h; summary of the method: as §4
[32] = tested on: MCF7; assay: Antiproliferative activity against human MCF7 cells at 10 to 300 nM after 5 days by crystal violet staining based assay; type: functional, cell-based
Summary of the method: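 MCF-7 cells in DMEM with 10% FBS and penicillin/streptomycin, passages 3−8, exposed to compounds at 10, 100 and 300 nM for 5 days, then fixed and stained with crystal violet.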

[33] = molecular target: T1, von Hippel-Lindau disease tumor suppressor/Estrogen receptor/Cullin-2; assay: Protac activity against VHL/cullin2/ERalpha in human MCF7 cells assessed as ERalpha degradation by measuring ER protein/GAPDH ratio at 0.1 nM after 4 hrs by Western blot analysis relative to control; type: cell-based; summary of the method: as §1
[34] = molecular target: T1, von Hippel-Lindau disease tumor suppressor/Estrogen receptor/Cullin-2; assay: Protac activity against VHL/cullin2/ERalpha in human MCF7 cells assessed as ERalpha degradation by measuring reduction in ER protein level pre-treated with carfilzomib for 2 hrs followed by compound exposure at 30 nM for 4 hrs by Western blot analysis; type: cell-based
[35] = molecular target: T1, von Hippel-Lindau disease tumor suppressor/Estrogen receptor/Cullin-2; assay: Protac activity against VHL/cullin2/ERalpha in human T47D cells assessed as ERalpha degradation by measuring reduction in ER protein level at 30 nM after 1 to 24 hrs hrs by Western blot analysis relative to control; type: cell-based; summary of the method: as §3
[36] = Binding affinity to His-TEV-tagged VHL (54 to 213 residues) (unknown origin)/Elongin B (1 to 118 residues)/Elongin C (1 to 96 residues) expressed in Escherichia coli BL21(DE3) by FP assay; set-up: species or system Homo sapiens
Summary of the method: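 Competitive FP. Tracer is a fluorescent VHL ligand (Kd 2.3 nM). VHL–ElonginB/C complex and tracer each at 5 nM final, preincubated. Compound in DMSO (5 µL into 95 µL) for 60 min at room temperature with shaking. Ex 485/em 530 nm. IC50 by nonlinear regression; Ki from probe KD and protein/probe concentrations. Duplicate, three independent experiments.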

Ratio [1]: 8
Ratio [2]: 0.3
Ratio [3]: 0.3
Ratio [4]: 13
DC50 [5]: 0.00017 µM
Ratio [6]: 84
Ratio [7]: 28
Ratio [8]: 12
Ratio [9]: 0.3
Ratio [10]: 0.3
Ratio [11]: 0.3
Ratio [12]: 84
Ratio [13]: 73
Ratio [14]: 62
Ratio [15]: 58
Ratio [16]: 33
Ratio [17]: 4
Ratio [18]: 3
Ratio [19]: 2
Ratio [20]: 4
Ratio [21]: 6
Ratio [22]: 25
DC50 [23]: 0.00043 µM
Activity [24]: > 80%
Activity [25]: 100%
Activity [26]: Active
Activity [27]: inactive
GI50 [28]: 0.00077 µM
Ratio [33]: 76
Activity [34]: inactive
Activity [35]: Active
Compound: CCN(CCCCCOCC(=O)N[C@H](C(=O)N1C[C@H](O)C[C@H]1C(=O)N[C@@H](C)c1ccc(-c2scnc2C)cc1)C(C)(C)C)CCOc1ccc(C(=O)c2c(-c3ccc(O)cc3)sc3cc(O)ccc23)cc1
Imax [29]: 57.5%
growth inhibition (GI) [30]: inactive
Activity [31]: Non-Toxic
Activity [32]: Active

IC50 [36]: 7.87 µM
Compound: CC(=O)N[C@H](C(=O)N1C[C@H](O)C[C@H]1C(=O)N[C@@H](C)c1ccc(Cl)cc1)C(C)(C)C

IC50 [36]: 6.11 µM
Compound: CC(=O)N[C@H](C(=O)N1C[C@H](O)C[C@H]1C(=O)N[C@@H](C)c1ccc(C2CC2)cc1)C(C)(C)C

IC50 [36]: 58.9 µM
Compound: CC(=O)N[C@H](C(=O)N1C[C@H](O)C[C@H]1C(=O)N[C@@H](C)c1ccc(C(C)(C)C)cc1)C(C)(C)C
